# Assay results reported in ChEMBL document CHEMBL1773015, “2-Arylbenzothiazole, benzoxazole and benzimidazole derivatives as fluorogenic substrates for the detection of nitroreductase and aminopeptidase activity in clinically important bacteria” (Bioorg Med Chem, 2011).
# Activity calls are given as the source filed them. The rule behind the calls is not given here.
# Tests used:
# [1] = test system: Streptococcus pyogenes; experiment: Binding affinity to Streptococcus pyogenes NCTC 8306 nitroreductase assessed as fluorescent colonies after 24 hrs by fluorescence staining
# In short: (§1)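 Columbia agar plates contained substrate at a final 100 mg/L, added from a 1-methyl-2-pyrrolidone solution to molten agar at 50 °C. Inoculum was a 10⁸ CFU/mL suspension in 0.85% saline, spread for single colonies, then incubated at 37 °C in air for 24 h. Colony fluorescence under UV light (365 nm) was graded as strong, moderate, weak or none, with colour noted.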
# [2] = test system: Staphylococcus epidermidis; experiment: Binding affinity to Staphylococcus epidermidis NCTC 11047 nitroreductase assessed as fluorescent colonies after 24 hrs by fluorescence staining; in short: as §1
# [3] = test system: Listeria monocytogenes; experiment: Binding affinity to Listeria monocytogenes NCTC 11994 nitroreductase assessed as fluorescent colonies after 24 hrs by fluorescence staining; in short: as §1
# [4] = test system: Staphylococcus aureus; experiment: Binding affinity to Staphylococcus aureus NCTC 6571 nitroreductase assessed as fluorescent colonies after 24 hrs by fluorescence staining; in short: as §1
# [5] = test system: Escherichia coli; experiment: Binding affinity to Escherichia coli NCTC 10418 nitroreductase assessed as fluorescent colonies after 24 hrs by fluorescence staining; in short: as §1
# [6] = test system: Staphylococcus aureus; experiment: Binding affinity to Staphylococcus aureus (MRSA) NCTC 11939 nitroreductase assessed as fluorescent colonies after 24 hrs by fluorescence staining; in short: as §1
# [7] = test system: Providencia rettgeri; experiment: Binding affinity to Providencia rettgeri NCTC 7475 nitroreductase assessed as fluorescent colonies after 24 hrs by fluorescence staining; in short: as §1
# [8] = test system: Enterococcus faecalis; experiment: Binding affinity to Enterococcus faecalis NCTC 775 nitroreductase assessed as fluorescent colonies after 24 hrs by fluorescence staining; in short: as §1
# [9] = test system: Enterobacter cloacae; experiment: Binding affinity to Enterobacter cloacae NCTC 11936 nitroreductase assessed as fluorescent colonies after 24 hrs by fluorescence staining; in short: as §1
# [10] = test system: Serratia marcescens; experiment: Binding affinity to Serratia marcescens NCTC 10211 nitroreductase assessed as fluorescent colonies after 24 hrs by fluorescence staining; in short: as §1
# [11] = test system: Morganella morganii; experiment: Binding affinity to Morganella morganii WS 462403 nitroreductase assessed as fluorescent colonies after 24 hrs by fluorescence staining; in short: as §1
# [12] = test system: Pseudomonas aeruginosa; experiment: Binding affinity to Pseudomonas aeruginosa NCTC 10662 nitroreductase assessed as fluorescent colonies after 24 hrs by fluorescence staining; in short: as §1
# [13] = test system: Enterococcus faecium; experiment: Binding affinity to Enterococcus faecium NCTC 7171 nitroreductase assessed as fluorescent colonies after 24 hrs by fluorescence staining
# [14] = test system: Serratia marcescens; experiment: Binding affinity to Serratia marcescens NCTC 10211 aminopeptidase assessed as fluorescent colonies after 24 hrs by fluorescence staining
# In short: (§2)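 Substrate in 1-methyl-2-pyrrolidone was mixed into molten Columbia agar at 50 °C (final 100 mg/L). NCTC strains were subcultured on Columbia agar and suspended in 0.85% saline to 10⁸ CFU/mL by densitometer. Plates were spread for single colonies and incubated at 37 °C in air for 24 h. Colonies were viewed under UV light (365 nm) and fluorescence intensity and colour scored visually; growth was also scored.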
# [15] = test system: Pseudomonas aeruginosa; experiment: Binding affinity to Pseudomonas aeruginosa NCTC 10662 aminopeptidase assessed as fluorescent colonies after 24 hrs by fluorescence staining; in short: as §2
# [16] = test system: Escherichia coli; experiment: Binding affinity to Escherichia coli NCTC 10418 aminopeptidase assessed as fluorescent colonies after 24 hrs by fluorescence staining; in short: as §2
# [17] = test system: Providencia rettgeri; experiment: Binding affinity to Providencia rettgeri NCTC 7475 aminopeptidase assessed as fluorescent colonies after 24 hrs by fluorescence staining; in short: as §2
# [18] = test system: Enterobacter cloacae; experiment: Binding affinity to Enterobacter cloacae NCTC 11936 aminopeptidase assessed as fluorescent colonies after 24 hrs by fluorescence staining; in short: as §2
# [19] = test system: Morganella morganii; experiment: Binding affinity to Morganella morganii WS 462403 aminopeptidase assessed as fluorescent colonies after 24 hrs by fluorescence staining; in short: as §2
Compound,Activity [1],Activity [2],Activity [3],Activity [4],Activity [5],Activity [6],Activity [7],Activity [8],Activity [9],Activity [10],Activity [11],Activity [12],Activity [13],Activity [14],Activity [15],Activity [16],Activity [17],Activity [18],Activity [19]
O=[N+]([O-])c1ccc(F)cc1-c1nc2ccccc2s1,inactive,inactive,inactive,Active,Active,Active,Active,inactive,Active,Active,Active,inactive,inactive,–,–,–,–,–,–
NCCC(=O)Nc1ccccc1-c1nc2ccccc2s1,–,–,–,–,–,–,–,–,–,–,–,–,–,Active,Active,Active,inactive,inactive,Active
COc1cc(-c2nc3ccccc3s2)c([N+](=O)[O-])cc1OC,inactive,Active,inactive,Active,Active,Active,Active,inactive,Active,Active,Active,Active,inactive,–,–,–,–,–,–
Cn1c(-c2cc(Cl)ccc2[N+](=O)[O-])nc2ccccc21,inactive,inactive,inactive,Active,Active,Active,Active,inactive,Active,Active,Active,Active,inactive,–,–,–,–,–,–
O=[N+]([O-])c1ccc(Cl)cc1-c1nc2ccccc2o1,inactive,inactive,inactive,Active,Active,Active,Active,inactive,Active,Active,Active,Active,inactive,–,–,–,–,–,–
C[C@H](N)C(=O)Nc1ccccc1-c1nc2ccccc2o1,–,–,–,–,–,–,–,–,–,–,–,–,–,Active,Active,Active,Active,Active,Active
C[C@H](N)C(=O)Nc1ccccc1-c1nc2ccccc2s1,–,–,–,–,–,–,–,–,–,–,–,–,–,Active,Active,Active,Active,Active,Active
O=[N+]([O-])c1ccccc1-c1nc2ccccc2s1,inactive,Active,inactive,Active,Active,Active,Active,inactive,Active,Active,Active,inactive,inactive,–,–,–,–,–,–
Cn1c(-c2ccccc2[N+](=O)[O-])nc2ccccc21,inactive,inactive,inactive,inactive,inactive,inactive,inactive,inactive,inactive,inactive,Active,inactive,inactive,–,–,–,–,–,–
O=[N+]([O-])c1ccc(Cl)cc1-c1nc2ccccc2s1,inactive,inactive,inactive,Active,Active,Active,Active,inactive,Active,Active,Active,Active,inactive,–,–,–,–,–,–
O=[N+]([O-])c1ccccc1-c1nc2ccccc2o1,inactive,Active,inactive,Active,Active,Active,Active,inactive,Active,Active,Active,Active,inactive,–,–,–,–,–,–
COc1cc(-c2nc3ccccc3o2)c([N+](=O)[O-])cc1OC,inactive,inactive,inactive,Active,Active,Active,Active,inactive,Active,Active,Active,inactive,inactive,–,–,–,–,–,–
NCCC(=O)Nc1ccccc1-c1nc2ccccc2o1,–,–,–,–,–,–,–,–,–,–,–,–,–,Active,Active,Active,Active,Active,Active
O=[N+]([O-])c1ccc(F)cc1-c1nc2ccccc2o1,inactive,inactive,inactive,Active,Active,Active,Active,inactive,Active,Active,Active,inactive,inactive,–,–,–,–,–,–
